Data taken from ChEMBL document CHEMBL1268907, “Synthesis and evaluation of benzoxazole derivatives as 5-lipoxygenase inhibitors” (Bioorg Med Chem, 2010).
Active and inactive are the calls of the source. No cut-off for these calls is given here.

Experiments:
[1] = molecular target: T1, Polyunsaturated fatty acid 5-lipoxygenase (Mus musculus, UniProt P48999); test: Inhibition of 5-lipoxygenase in BALB/c mouse BMMC assessed as LTC4 release after 20 mins by enzyme immunoassay
T1 sequence (P48999 whole entry): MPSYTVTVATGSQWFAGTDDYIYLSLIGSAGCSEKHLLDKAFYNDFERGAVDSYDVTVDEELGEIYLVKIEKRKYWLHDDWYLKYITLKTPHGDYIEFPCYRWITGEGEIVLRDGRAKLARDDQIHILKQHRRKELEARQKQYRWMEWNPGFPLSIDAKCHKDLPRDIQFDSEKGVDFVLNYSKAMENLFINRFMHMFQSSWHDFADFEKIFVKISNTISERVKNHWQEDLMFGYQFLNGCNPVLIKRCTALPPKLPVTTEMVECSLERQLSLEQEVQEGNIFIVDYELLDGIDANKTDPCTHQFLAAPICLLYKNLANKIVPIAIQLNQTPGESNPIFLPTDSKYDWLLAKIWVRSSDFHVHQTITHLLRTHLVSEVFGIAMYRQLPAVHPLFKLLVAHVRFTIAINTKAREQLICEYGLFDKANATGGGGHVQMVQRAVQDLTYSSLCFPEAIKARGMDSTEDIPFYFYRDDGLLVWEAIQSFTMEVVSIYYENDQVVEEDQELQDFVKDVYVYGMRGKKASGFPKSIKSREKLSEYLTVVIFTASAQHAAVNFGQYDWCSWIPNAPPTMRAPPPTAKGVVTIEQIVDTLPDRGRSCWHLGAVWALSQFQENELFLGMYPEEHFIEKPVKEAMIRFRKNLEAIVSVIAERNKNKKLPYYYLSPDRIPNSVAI
Summary of the method: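 Bone marrow mast cells from male Balb/c mice, cultured up to 4 weeks in enriched RPMI + 10% FBS + IL-3 (2 ng/mL); >98% purity by toluidine blue staining. Cells at 1×10^6/mL pre-incubated with compound in DMSO (final <0.5%) for 30 min at 37 °C, then stimulated with SCF 100 ng/mL for 20 min. Supernatant LTC4 measured by EIA in triplicate; % reduction calculated.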

Mus musculus [2] = test: Antiasthamatic activity against ovalbumin-induced airway hyperresponsiveness mouse model assessed as reduction of increase in penh value at 30 mg/kg, po administered 24 hrs after last ovalbumin challenge measured after 24 hrs by plethysmography; assay type: functional, organism-based; design: dose 30 mg/kg
Summary of the method: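 OVA/alum-sensitized mice (i.p., days 0 and 11) challenged with 1% OVA aerosol, given 30 mg/kg orally. 24 h after final aerosol, whole-body plethysmography was run: PBS aerosol, then methacholine 12.5, 25 and 50 mg/mL for 3 min each, with 5 min recording per step. Peak Penh at each dose expressed as % of basal PBS Penh.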

Mus musculus [3] = test: Antiasthamatic activity against ovalbumin-induced airway hyperresponsiveness mouse model assessed as reduction of bronchoalveolar lavage fluid IL-5 level at 30 mg/kg, po measured 48 hrs after ovalbumin challenge; assay type: functional, Lung
Summary of the method: (§1)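 OVA sensitization i.p. (20 µg OVA with 2 mg aluminum hydroxide in PBS pH 7.4, days 0 and 11), then airway challenge with 1% OVA aerosol for 20 min on days 19, 20, 21 and 25. Compound given orally at 30 mg/kg. BALF collected 48 h after last challenge by three 0.5 mL ice-cold PBS lavages and centrifuged. IL-4, IL-5 and IL-13 measured by mouse ELISA (detection limit 250 pg/mL). n = 5–6 per group, mean ± SEM.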

Mus musculus [4] = test: Antiasthamatic activity against ovalbumin-induced airway hyperresponsiveness mouse model assessed as reduction of mononuclear cells infiltration at 30 mg/kg, po measured 48 hrs after ovalbumin challenge; assay type: functional, organism-based; design: dose 30 mg/kg
Summary of the method: (§2)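 Mice sensitized i.p. with OVA/alum on days 0 and 11 and challenged with 1% OVA aerosol on days 19–21 and 25. Oral dosing at 30 mg/kg. Lungs taken 48 h after last challenge, fixed 24 h in 10% neutral-buffered formalin, paraffin-embedded, cut at 4 µm and H&E stained. Peribronchial/perivascular infiltration scored 0–3 blind by two independent investigators.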

Mus musculus [5] = test: Antiasthamatic activity against ovalbumin-induced airway hyperresponsiveness mouse model assessed as reduction of plasma IgE level at 30 mg/kg, po measured 48 hrs after ovalbumin challenge (reference value: 41.82 +/- 10.57 ng/ml); assay type: functional
Mus musculus [6] = test: Antiasthamatic activity against ovalbumin-induced airway hyperresponsiveness mouse model assessed as reduction of bronchoalveolar lavage fluid IL-13 level at 30 mg/kg, po measured 48 hrs after ovalbumin challenge; assay type: functional, Lung; summary of the method: as §1
Mus musculus [7] = test: Antiasthamatic activity against ovalbumin-induced airway hyperresponsiveness mouse model assessed as reduction of eosinophils infiltration at 30 mg/kg, po measured 48 hrs after ovalbumin challenge; assay type: functional, organism-based; design: dose 30 mg/kg; summary of the method: as §2
Mus musculus [8] = test: Antiasthamatic activity against ovalbumin-induced airway hyperresponsiveness mouse model assessed as reduction of bronchoalveolar lavage fluid IL-4 level at 30 mg/kg, po measured 48 hrs after ovalbumin challenge; assay type: functional, Lung; summary of the method: as §1

Structure (SMILES): COc1ccc2oc(Nc3ccc(C(C)C)cc3)nc2c1
- IC50 [1]: 2.64 µM

Structure (SMILES): CCc1ccc(Nc2nc3cc(Cl)ccc3o2)cc1
- Activity (Mus musculus [2]): Active
- Activity (Mus musculus [3]): 110.91 ng/mL
- Activity (Mus musculus [4]): Active
- Activity (Mus musculus [5]): 25.44 ng/mL
- Activity (Mus musculus [6]): 71.91 ng/mL
- Activity (Mus musculus [7]): Active
- Activity (Mus musculus [8]): 163.49 ng/mL

Structure (SMILES): COc1ccc2oc(Nc3ccccc3)nc2c1
- IC50 [1]: 7.88 µM

Structure (SMILES): COc1ccc2oc(Nc3ccc(SC)cc3)nc2c1
- IC50 [1]: 2.77 µM

Structure (SMILES): COc1ccc2oc(Nc3cccc(Br)c3)nc2c1
- IC50 [1]: 2.03 µM

Structure (SMILES): Cc1ccc2oc(Nc3ccccc3)nc2c1
- IC50 [1]: 4.6 µM

Structure (SMILES): CCc1ccccc1Nc1nc2cc(C)ccc2o1
- IC50 [1]: 5.66 µM

Structure (SMILES): COc1cccc(Nc2nc3cc(C)ccc3o2)c1
- IC50 [1]: 6.83 µM

Structure (SMILES): Clc1ccc2oc(Nc3ccccc3)nc2c1
- IC50 [1]: 4.5 µM

Structure (SMILES): CCc1ccc(Nc2nc3cc(C)ccc3o2)cc1
- Activity (Mus musculus [2]): Active
- Activity (Mus musculus [3]): 116.92 ng/mL
- Activity (Mus musculus [4]): Active
- IC50 [1]: 0.12 µM
- Activity (Mus musculus [5]): 19.21 ng/mL
- Activity (Mus musculus [6]): 64.3 ng/mL
- Activity (Mus musculus [7]): Active
- Activity (Mus musculus [8]): 198.34 ng/mL

Structure (SMILES): CSc1ccc(Nc2nc3cc(C)ccc3o2)cc1
- IC50 [1]: 7.31 µM
